According to ChEMBL document CHEMBL5678801, “A benzothiophene inhibitor of mitogen-activated protein kinase-activated protein kinase 2 inhibits tumor necrosis factor alpha production and has oral anti-inflammatory efficacy in acute and chronic models of inflammation” (J Pharmacol Exp Ther, 2010):

Columns and labels:
[1] = biological target: T1, Serine/threonine-protein kinase BRSK2 (Homo sapiens, UniProt Q8IWQ3); test: Inhibition of BrSK2 (unknown origin)
T1 sequence (Q8IWQ3 whole entry): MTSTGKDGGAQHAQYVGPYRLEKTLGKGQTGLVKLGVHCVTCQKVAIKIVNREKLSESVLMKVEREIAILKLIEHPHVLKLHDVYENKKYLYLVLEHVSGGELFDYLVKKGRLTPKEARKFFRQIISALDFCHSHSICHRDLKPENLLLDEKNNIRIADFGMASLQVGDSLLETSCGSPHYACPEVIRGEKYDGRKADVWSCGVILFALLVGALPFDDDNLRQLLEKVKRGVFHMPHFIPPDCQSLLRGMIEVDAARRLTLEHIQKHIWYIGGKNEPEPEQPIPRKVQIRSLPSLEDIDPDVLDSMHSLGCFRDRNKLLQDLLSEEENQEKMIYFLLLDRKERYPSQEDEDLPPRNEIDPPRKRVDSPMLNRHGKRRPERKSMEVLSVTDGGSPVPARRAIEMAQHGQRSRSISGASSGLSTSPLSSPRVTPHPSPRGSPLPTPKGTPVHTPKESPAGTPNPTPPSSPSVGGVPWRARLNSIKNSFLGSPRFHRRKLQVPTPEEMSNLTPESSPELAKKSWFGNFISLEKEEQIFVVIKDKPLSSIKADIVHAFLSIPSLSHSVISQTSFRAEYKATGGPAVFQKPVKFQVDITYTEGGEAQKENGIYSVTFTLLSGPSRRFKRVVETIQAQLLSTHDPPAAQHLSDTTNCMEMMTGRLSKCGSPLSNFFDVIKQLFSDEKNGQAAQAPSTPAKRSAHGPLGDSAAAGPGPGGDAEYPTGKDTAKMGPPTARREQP
How it was run: (§1)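 Kinase panel: 200 kinases were first screened at 1 μM inhibitor for percent inhibition. Those above 50% inhibition were then titrated for IC50. MgATP was fixed at the Km(app) determined for each enzyme.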

[2] = biological target: T2, Tyrosine-protein kinase receptor UFO (Homo sapiens, UniProt P30530); test: Inhibition of Axl (unknown origin); how it was run: as §1
T2 sequence (P30530 whole entry): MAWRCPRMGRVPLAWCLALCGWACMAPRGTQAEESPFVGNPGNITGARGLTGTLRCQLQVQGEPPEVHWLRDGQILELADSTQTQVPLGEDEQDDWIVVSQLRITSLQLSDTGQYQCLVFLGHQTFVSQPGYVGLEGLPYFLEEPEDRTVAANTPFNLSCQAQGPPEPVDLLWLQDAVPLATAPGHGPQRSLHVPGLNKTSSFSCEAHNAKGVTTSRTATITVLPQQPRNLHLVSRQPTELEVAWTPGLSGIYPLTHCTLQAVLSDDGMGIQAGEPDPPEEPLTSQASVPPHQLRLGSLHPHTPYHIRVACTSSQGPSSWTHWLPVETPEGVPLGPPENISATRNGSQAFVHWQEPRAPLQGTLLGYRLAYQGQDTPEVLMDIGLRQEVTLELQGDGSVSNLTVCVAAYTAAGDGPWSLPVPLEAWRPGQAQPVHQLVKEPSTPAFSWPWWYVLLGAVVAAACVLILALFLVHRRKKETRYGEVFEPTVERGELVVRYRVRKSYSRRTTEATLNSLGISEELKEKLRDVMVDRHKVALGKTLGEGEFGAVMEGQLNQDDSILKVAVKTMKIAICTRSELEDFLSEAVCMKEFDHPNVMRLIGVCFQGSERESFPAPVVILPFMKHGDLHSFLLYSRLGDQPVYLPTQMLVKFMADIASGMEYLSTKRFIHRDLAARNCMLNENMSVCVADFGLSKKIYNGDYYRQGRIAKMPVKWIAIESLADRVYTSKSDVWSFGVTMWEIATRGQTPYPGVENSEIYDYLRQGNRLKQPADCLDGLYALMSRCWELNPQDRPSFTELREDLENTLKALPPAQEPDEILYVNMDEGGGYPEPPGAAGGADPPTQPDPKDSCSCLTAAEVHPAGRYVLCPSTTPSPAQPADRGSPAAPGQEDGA

[3] = biological target: T3, Tyrosine-protein kinase Mer (Homo sapiens, UniProt Q12866); test: Inhibition of Mer (unknown origin); how it was run: as §1
T3 sequence (Q12866 whole entry): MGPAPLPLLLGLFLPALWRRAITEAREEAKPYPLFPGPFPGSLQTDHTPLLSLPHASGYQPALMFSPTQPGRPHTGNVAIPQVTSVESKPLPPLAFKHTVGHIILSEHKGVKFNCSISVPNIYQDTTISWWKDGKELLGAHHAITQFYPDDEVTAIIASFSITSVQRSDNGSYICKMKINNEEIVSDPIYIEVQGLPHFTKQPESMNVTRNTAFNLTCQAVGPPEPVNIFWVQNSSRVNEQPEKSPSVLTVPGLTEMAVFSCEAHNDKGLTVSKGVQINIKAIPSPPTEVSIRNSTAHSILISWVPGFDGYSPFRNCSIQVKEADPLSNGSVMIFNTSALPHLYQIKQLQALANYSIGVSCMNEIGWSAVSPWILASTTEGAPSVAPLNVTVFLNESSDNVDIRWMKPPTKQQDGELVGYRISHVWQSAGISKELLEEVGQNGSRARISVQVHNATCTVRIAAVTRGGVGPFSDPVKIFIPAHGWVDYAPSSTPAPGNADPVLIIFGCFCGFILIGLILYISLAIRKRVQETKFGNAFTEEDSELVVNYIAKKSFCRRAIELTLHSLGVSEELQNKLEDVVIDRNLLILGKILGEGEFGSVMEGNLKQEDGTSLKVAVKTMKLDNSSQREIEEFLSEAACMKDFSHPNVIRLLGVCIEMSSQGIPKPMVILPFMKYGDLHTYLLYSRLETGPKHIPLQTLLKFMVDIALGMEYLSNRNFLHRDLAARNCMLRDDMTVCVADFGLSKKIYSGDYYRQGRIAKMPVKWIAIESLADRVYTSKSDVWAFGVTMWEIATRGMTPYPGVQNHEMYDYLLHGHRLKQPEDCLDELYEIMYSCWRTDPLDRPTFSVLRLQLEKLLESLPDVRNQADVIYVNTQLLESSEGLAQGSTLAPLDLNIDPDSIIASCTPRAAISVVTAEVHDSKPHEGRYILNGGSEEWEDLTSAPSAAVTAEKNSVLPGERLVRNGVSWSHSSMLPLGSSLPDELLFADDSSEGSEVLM

[4] = Inhibition of MK2 activity in LPS induced human Whole blood cell preincubated with compound for 1 hr followed by LPS induction and measured after 30 mins by Dissociation enhanced lanthanide fluoro-immuno assay; assay type: functional, cell-based
How it was run: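 Whole blood was stimulated with LPS 100 ng/ml for 30 min. Phospho-Ser82 HSP27 and total HSP27 in lysates were read by DELFIA immunoassay.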

- IC50 [1]: 90 nM
- IC50 [2]: 428 nM
- IC50 [3]: 76 nM
- IC50 [4]: 1600 nM
SMILES: Cc1ccc(-c2ccc3c(ccc4sc5c(c43)NC[C@@H](C)NC5=O)n2)cn1
